From PubChem BioAssay
PGC1a Ac signal: compounds raising PGC1a acetylation signal, primary screen, PGC1a modulator project, cell-based, U2OS, AlphaScreen, signal-increasing mode; hit rate 0.21% among 350,000; activation, % at 15.6 µM; overnight;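 active = every replicate reaching activation of at least 50%, whatever the mean replicate activation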;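 note: hits raise the AlphaScreen acetylation signal above neutral controls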
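System – flag-PGC1a/GCN5 U2OS cells · Quantity – 7000 U2OS cells per well · Signal – AlphaScreen proximity luminescence, anti-acetyl-lysine antibody · Schedule – overnight compound treatment, 37 °C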
The depositor's hits bear a star. The list is a sample of the results.

SMILES | PGC1a Ac signal
CC1CN(S(=O)(=O)c2ccc(C(=O)NCCCn3ccnc3)cc2)CC(C)O1 (stereo unspecified) | 411*
COc1cccc2c1C(=O)c1c(O)c3c(c(O)c1C2=O)C[C@@](O)(C(C)=O)C[C@@H]3O[C@H]1C[C@H](N)[C@H](O)[C@H](C)O1 | -51
CC(C)CC#Cc1ccc2c(c1)O[C@H](CN(C)C)[C@@H](C)CN([C@H](C)CO)S2(=O)=O | 59*
O=C(NC1=NCCS1)C1CC(=O)N(c2ccccc2)C1 (stereo unspecified) | 68*
O=C(Cc1ccccn1)N[C@H]1CC[C@H](CCn2cc(-c3ccccc3)nn2)O[C@@H]1CO | 76*
COC(=O)c1ccccc1N(C)S(=O)(=O)c1cc2c(cc1C)OCC(=O)N2 | -44
O=C(Nc1ccc(Nc2ccncc2)cc1)c1ccc([N+](=O)[O-])cc1 | 70*
CCOC(=O)c1oc2ccc(S(=O)(=O)N3CCC(C)CC3)cc2c1C | -43
CSCCC(NC(=O)OC(C)(C)C)C(=O)Oc1ccc2c(=O)c(-c3ccc4c(c3)OCCO4)coc2c1 (stereo unspecified) | 73*
O=S(=O)(Nc1nc2c(s1)CCCC2)c1ccc(F)cc1 | -49
CCNC(=O)NC(=O)COc1ccccc1C#N | -45
Cc1ccc(S(=O)(=O)/N=C2/C=C(Sc3ncn[nH]3)C(=O)c3ccccc32)cc1 | -77
COc1ccccc1/C=C1\SC(=O)N(CCC(=O)NCCCn2ccnc2)C1=O | 214*
COc1cc(C2Nc3cccc4cccc(c34)N2)ccc1OC(C)=O | -56
CC(C)CCCCCCCCCCCCC(=O)NCC(=O)NC1C(C)OC(Nc2ncnc3nc[nH]c23)C(O)C1O (stereo unspecified) | -71
O=S(=O)(Nc1cccc(CCc2ccccn2)c1)c1ccc2ccccc2c1 | -44
Cc1ccc(CC(=O)Nc2nccs2)cc1 | -51
O=C(c1cc(Cl)ccc1Cl)N1CCc2ccccc21 | -43
COc1ccc(S(=O)(=O)N2CCCCN3[C@@H](CO)[C@@H](c4ccc(C5=CCCCC5)cc4)[C@@H]3C2)cc1 | 57*
CN1CCN(C2=C(Cl)C(=O)N(CCc3ccccc3)C2=O)CC1 | -47
CCOc1ccc(N(CC(=O)Nc2ccccc2OC)S(=O)(=O)c2ccccc2)cc1 | -88
COc1cccc(CN2C[C@@H]3N[C@H](C2)C3c2ccc(-c3ccccc3OC)cc2)c1 (stereo partly specified) | 58*
CCCCCCCCC(=O)O | -66
COc1ccccc1C(=O)Nc1ccc2c(c1)nc(CCNC(=O)c1ccco1)n2C | 115*
CC(C)c1ccc(/C=C2\CC/C(=C\C=N\N(C)C)C2=O)cc1 | 57*
SMILES | PGC1a Ac signal
CN1CCN(c2ccc([N+](=O)[O-])cc2C(=O)Nc2ccccc2)CC1 | -46
CC(C)(C)NS(=O)(=O)c1ccc(CCC(=O)N2CCOCC2)cc1 | -46
Cc1cc(C)n(C/C=C/Cn2nc(C)cc2C)n1 | -44
CN(C)Cc1csc(NC(=O)Nc2ccccc2-c2ccccc2)n1 | 52*
Cc1cc(S(=O)(=O)c2ccc([N+](=O)[O-])cn2)ccc1Br | 135*
CN(c1ccccc1)S(=O)(=O)c1ccc(Cl)nc1 | -44
O=C(N/N=C/c1ccc([N+](=O)[O-])o1)c1cc2ccccc2o1 | 329*
O=C(Nc1ccccc1N1CCOCC1)C1(c2ccc(Cl)cc2)CCC1 | -41
COC(=O)c1ccc(OC)c(OC2CCCC2)c1 | -89
Oc1ccc(-c2nnc(-c3ccc(O)cc3)nn2)cc1 | 74*
CNC(=O)COC(=O)c1cc(-c2ccco2)nc2ccccc12 | -46
COc1ccc(S(=O)(=O)Nc2ccc3c(c2)C(=O)N([C@H](C)CO)C[C@@H](C)[C@H](CN(C)C(=O)Nc2ccc(C(F)(F)F)cc2)OCCCC[C@@H](C)O3)cc1 | -41
N#Cc1cccc(-c2ccc(C3[C@@H]4CN(Cc5ccccc5F)C[C@H]3N4)cc2)c1 (stereo partly specified) | -48
COc1ccc(S(=O)(=O)N(C)C[C@@H]2Oc3cc(C#CC4CC4)ccc3S(=O)(=O)N([C@H](C)CO)C[C@@H]2C)cc1 | 56*
Cc1cc(C(F)(F)F)n(-c2nc(C(=O)NNS(=O)(=O)c3ccccc3[N+](=O)[O-])cs2)n1 | -110
COc1ccc2c(c1)sc1nc(-c3ccccc3)cn12 | 71*
CCC(=O)Nc1ccnc(-c2cccnc2)n1 | -42
Cc1coc2cc3oc(=O)c(CCC(=O)NC4CC4)c(C)c3cc12 | 57*
O=C(NC1CCCCC1)C(c1ccc2ncccc2c1)N(Cc1ccc2c(c1)OCO2)C(=O)c1ccc2c(c1)OCCO2 (stereo unspecified) | -96
CCOC(=O)c1c(C)n(C)c2ccc(OCC(O)Cn3nc(C)c(Br)c3C)cc12 (stereo unspecified) | 61*
O=C(Nc1cccn2ncnc12)C(Cl)Cl | -2
O=C(Cn1cnc2c(nnn2Cc2ccc(Cl)cc2)c1=O)c1ccccc1 | -50
c1nc(NC2CCCCCC2)c2[nH]cnc2n1 | -41
Cc1ccccc1S(=O)(=O)N[C@H]1CC[C@H](CCn2cc(Cc3ccccc3)nn2)O[C@@H]1CO | -61
C=CCn1c(SCC(=O)NCc2ccccc2)nnc1-c1ccccc1O | -58
SMILES | PGC1a Ac signal
COc1ccc(OC)c(N(CC(=O)Nc2ccccc2)S(C)(=O)=O)c1 | -43
O=C(NCC[C@@H]1CC[C@H](NS(=O)(=O)Cc2ccccc2)[C@H](CO)O1)C1CCC1 | -61
C[C@H]1CN([C@@H](C)CO)S(=O)(=O)c2ccc(Br)cc2O[C@H]1CN(C)S(C)(=O)=O | -107
CCCC(=O)C1=C(O)C(C(=O)OC)C(C)(C)CC1=Nc1ccc(OC)cc1 (stereo unspecified) | -46
Cc1ccc(-n2cccc2C(=S)N=P(N(C)C)(N(C)C)N(C)C)cc1 | -85
CCCc1nc2c(=O)n(C)c(=O)nc-2n(C)n1 | -75
Cc1ccccc1S(=O)(=O)NCC[C@@H]1CC[C@@H](NC(=O)C2CCOCC2)[C@H](CO)O1 | -58
COc1ccccc1OCCn1c(C(C)O)nc2ccccc21 (stereo unspecified) | 57*
O=C(C[C@@H]1C=C[C@@H](NC(=O)CN2CCOCC2)[C@H](CO)O1)NC1CCCCC1 | -51
O=C(Nc1ccc(C(F)(F)F)cc1)N1C[C@@H]2N[C@H](C1)C2c1ccc(-c2ccccc2)cc1 (stereo partly specified) | -43
O=C(Nc1cccc(S(=O)(=O)N2CCCCC2)c1)c1ccc([N+](=O)[O-])o1 | 226*
N#Cc1c(C#N)c(O)c2ccccc2c1O | -46
CCN(C(=O)COC(=O)/C=C/c1cccc(Cl)c1)c1c(N)n(Cc2ccccc2)c(=O)[nH]c1=O | -42
CC(C)(C)c1ccc(C(=O)NCCN2CCOCC2)cc1 | -65
C=CC(=O)Nc1cccc(Oc2ccnc(Nc3ccc(N4CCN(C)CC4)cc3)n2)c1 | -40
CCOCCCNC(=O)C1CCN(C(=O)Nc2ccc(C)cc2)CC1 | -45
Cn1nnnc1Sc1ncnc2scc(-c3ccc[nH]3)c12 | 91*
